H69AR inhibit = proliferation blockers of H69AR lung cancer cells, primary screen, cell-based, human, 86K library; viability, % at 10 µM; hit rate 6% among 85,000; H69AR lung tumor viability, ATP luminescence, 72 h; stronger effect = lower value;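 active = viability at or below 40%; inactive = viability above 40%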;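 also: multidrug resistant small cell line overexpressing MRP-1 efflux transporter; 100% = mean luminescence of untreated control wells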
Lung fibro prol = antiproliferative effect on LL 47 fibroblasts – human, LL 47 cells, CellTiter-Glo luminescence, primary screen. LL 47 human lung fibroblast viability, ATP luminescence; stronger effect = lower value. viability, % at 10 µM. hit rate 1.1% among 85,000;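 active = viability at or below 50% in the single dose screen; inactive = viability above 50%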;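 also: compound exposure lasted 72 h before the ATP readout; 100% = median luminescence of untreated cell-only wells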
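Times – overnight cell rest, 72 h compound treatment at 37 °C · Test system – human lung fibroblast line LL 47, low passage · Amount – 1,150 cells in each well · Controls – cell-only wells, no compound · Doses – 0.1% DMSO in all compound wells · Measured by – CellTiter-Glo luminescence · Buffer or medium – IMEM plus 15% FBS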
HUVEC inhibit = inhibitors of HUVEC proliferation, primary screen, cell-based, 384-well. AID 648, 2007. hit rate 1.1% among 86,000. viability, % at 10 µM (by protocol). CellTiter-Glo luminescence, 72 h; stronger effect = lower value;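 active = viability at or below 30%; inactive = viability above 30%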;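 also: 100% = median luminescence of DMSO-only cell control wells on each plate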
HCT116 PTEN-null = growth suppression of PTEN-null HCT116, primary screen, cell-based, CellTiter-Glo; hit rate 1.2% among 140,000; AID 827, 2007; viability, % at 10 µM; HCT116 PTEN-null viability, 60 h; stronger effect = lower value;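 active = viability at or below a set limit, 4 SD under the median of all tested compounds, cut at about 3.7% in these data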;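 also: PTEN knockout HCT116 line with beta catenin targeted HCT116 as companion control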
HCT116 bCat-KO = primary screen for growth suppressors in beta-catenin knockout HCT116 cells (colon tumor, human) | HCT116 beta-catenin knockout viability, CellTiter-Glo, 60 h; stronger effect = lower value | viability, % at 10 µM | hit rate 1.5% among 140,000;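 active = viability at or under a set limit, the compound median less 4 SD, cut at about 6% in these data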;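 also: 0% = Hyamine 1622 control at 20 µM and 100% = untreated cell control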
The depositor's hits bear a star; / = no result shown. Only a selection was taken, and hits are over-represented in it overall.

SMILES | H69AR inhibit | Lung fibro prol | HUVEC inhibit | HCT116 PTEN-null | HCT116 bCat-KO
COc1ccc(C(=O)c2c(C(F)(F)F)oc3c2C(=O)c2ccccc2C3=O)cc1OC | 1.6* | 2.4* | 4.7* | 1.9* | 1.3*
CCc1c(C)c(C#N)c2nc3ccccc3n2c1NCC1CCCO1 (stereo not drawn) | 32* | 100 | 104 | 100 | 92
Oc1ccc(Br)cc1-c1nc2cnccn2c1NC1CCCC1 | 47 | 75 | 80 | 1.9* | 1.3*
CCOc1cccc(-c2nnc3sc(C4CCCCC4)nn23)c1 | 44 | 96 | 71 | 8 | 6.1*
COC(=O)c1cc(=O)n(Cc2ccc(OC)c(OC)c2)c(=Nc2ccc(F)cc2)s1 | 1.9* | 12* | 17* | 2.0* | 2.0*
O=C1CN(c2nc(-c3ccccc3)c3cc(Cl)ccc3n2)c2ccccc2N1 | / | / | / | 49 | 51
Cc1cccc(-n2c(SCc3ccc(C#N)cc3)nnc2-c2c[nH]c3ccccc23)c1 | / | / | / | 80 | 76
COc1ccccc1C(=O)NN=C1CCN(Cc2ccccc2)CC1 | / | / | / | 103 | 102
O=C(c1ccco1)N1CCN(c2ncnc3scc(-c4ccccc4)c23)CC1 | 40* | 113 | 100 | 75 | 87
CC(NC(=O)CN(c1cccc(C(F)(F)F)c1)S(=O)(=O)c1ccc(Cl)c([N+](=O)[O-])c1)c1ccccc1 (stereo not drawn) | / | / | / | 20 | 5.8*
O=c1cc(CO)oc(C(Nc2ccccn2)c2ccc(C(F)(F)F)cc2)c1O (stereo not drawn) | 19* | 89 | 91 | 86 | 80
O=C1C(Cl)=C(N2CCOCC2)C(=O)N1c1cccc(Cl)c1 | 0.8* | / | 102 | 63 | 45
FC(F)(F)c1cc(-c2ccco2)nc(-n2cnc3ccccc32)n1 | 25* | 95 | 82 | 73 | 85
Cn1c2ccccc2c(=O)c2c(=O)n(C3CCCCC3)c(-c3ccco3)nc21 | / | / | / | 3.4* | 4.1*
COc1ccc(CCNC(=O)C2CCN(Cc3nc(-c4ccccc4F)oc3C)CC2)cc1OC | 90 | 104 | 102 | 63 | 60
COc1cccc(C(=O)Nc2cc(=O)n(C)c(=O)n2C)c1 | 107 | 96 | 88 | / | /
COc1ccc(OCC(=O)NNC(=O)c2cccc(S(=O)(=O)N(C)C)c2)cc1 | / | / | / | 101 | 96
Cc1noc(C)c1C(=O)OCC(=O)NC1CC1 | / | / | / | 89 | 83
CN(C)S(=O)(=O)c1ccc(S(=O)(=O)Nc2ccc3c(c2)oc2ccccc23)cc1 | 85 | 102 | 73 | 89 | 96
CC(C)NC(=S)Nc1ccc2nc3n(c(=O)c2c1)CCCCC3 | / | / | / | 92 | 90
O=C(Nc1nnc(-c2ccc3c(c2)CCCC3)o1)C1CCCCC1 | 49 | 80 | 70 | 59 | 43
CCOc1cc(S(=O)(=O)NCCc2ccc(OC)c(OC)c2)c(OCC)cc1-n1cnnn1 | 84 | 87 | 94 | 109 | 92
CCOC(=O)C(C(C)=O)c1c(Br)c(O)c(O)c2c(C(=O)c3ccc(C)cc3)coc12 (stereo not drawn) | 1.4* | 10* | 60 | 1.7* | 1.3*
CCOc1cc(N2CCOCC2)c(OCC)cc1NC(=O)c1cc(-c2ccco2)nc2ccccc12 | 4.0* | 9.1* | 15* | 66 | 71
C#CCOC(=O)c1ccccc1C(=O)n1nnc2ccccc21 | 38* | 97 | 89 | 90 | 89
SMILES | H69AR inhibit | Lung fibro prol | HUVEC inhibit | HCT116 PTEN-null | HCT116 bCat-KO
CCOc1cccc(C(=O)Nc2nccs2)c1 | 101 | 92 | 96 | 93 | 113
CCOC(=O)c1c(-c2ccccc2Cl)csc1NC(=O)c1cc(S(=O)(=O)N2CCOCC2)ccc1C | / | / | / | 78 | 74
CCOC(=O)/C(=N/Nc1ccccc1)c1csc(Nc2ccccc2)n1 | 11* | 92 | 81 | 24 | 15
Cc1ccc(-n2ncc3c(NCc4ccc5c(c4)OCO5)ncnc32)c(C)c1 | 28* | 68 | 89 | 60 | 61
COc1cccc(N/C(SC)=C(/C#N)C(N)=O)c1 | 28* | 95 | 80 | 86 | 76
Cc1cc(C)cc(OC(=O)CS(=O)c2ccc(C(F)(F)F)cc2[N+](=O)[O-])c1 (stereo not drawn) | 15* | 84 | 64* | 82 | 98
CC1(C)Cc2nc3oc4c(=O)n(CC(=O)Nc5ccccc5)cnc4c3cc2CO1 | / | / | / | 90 | 88
O=C(N/N=C/c1ccco1)C1COc2ccccc2O1 (stereo not drawn) | / | / | / | 96 | 90
O=C(CCNc1ccc(F)c(Cl)c1)c1ccco1 | 1.8* | 96 | 71 | 20 | 2.2*
Cc1ccc(CN2CCN(/N=C/c3sccc3C)CC2)c(C)c1 | / | / | / | 92 | 89
Cc1cc2c(=O)n(Cc3ccco3)c(SCC(=O)c3ccc(Cl)s3)nc2s1 | 13* | 100 | 82 | 70 | 71
O=C(CSCC(=O)OCC(=O)c1ccc(Br)cc1)Nc1cccc2ccccc12 | / | / | / | 94 | 90
COc1ccc(/C=N/NC(=S)NC2CCS(=O)(=O)C2)cc1 (stereo not drawn) | / | / | / | 91 | 82
CC1=C(C(=O)Nc2ccccc2C)C(c2ccc(C)o2)NC(=S)N1 (stereo not drawn) | / | / | / | 94 | 95
Cc1ccc(-c2nnc3c(C(F)(F)F)nc4ccccc4n23)cc1 | / | / | / | 8 | 4.7*
O=C(Nc1cccc(Cl)c1)Nc1cccc(Cl)c1 | 85 | 95 | 82 | 70 | 86
O=C(/C=C/NNC(=O)c1ccccc1)c1ccccc1 | 87 | 20* | 101 | 91 | 87
CCCCCn1c(N2CCN(c3cccc(Cl)c3)CC2)nc2c1c(=O)[nH]c(=O)n2C | 59 | 99 | 85 | 56 | 65
O=C1NC(c2ccncc2)Nc2ccccc21 (stereo not drawn) | 103 | 93 | 113 | 96 | 100
O=S(=O)(Nc1cc(C(F)(F)F)ccc1N1CCOCC1)c1ccc2ccccc2c1 | / | / | / | 72 | 74
CCc1nc(SCc2ccc(C(=O)OC)o2)c2c(=O)n(C)c(=O)n(C)c2n1 | 60 | 100 | 77 | 71 | 91
Cc1onc(-c2c(Cl)cccc2Cl)c1C(=O)N1CCCc2ccccc21 | 12* | 77 | 68 | 23 | 27
N#CC(c1ccccc1)N(CCCCl)C(=O)c1ccc(Br)cc1 (stereo not drawn) | / | / | / | 78 | 77
CSc1cc(-c2ccccc2)n(Cc2ccccc2Cl)c(=O)c1C#N | 4.8* | 55 | 62 | 26 | 22
Cc1nc(N2CCN(C(=O)c3ccc(Cl)cc3)CC2)c(C#N)c2c1COC(C)(C)C2 | 37* | 95 | 99 | 70 | 66
COc1ccc(-c2nc(C(N)=O)c3[nH]c(=O)n(-c4cccc(Cl)c4)c3n2)cc1OC | 2.1* | 7.5* | 32 | 2.3* | 7
CN1CCN(C(=O)CCCOc2ccc(Cl)cc2Cl)CC1 | / | / | / | 76 | 84
